Assay outcomes deposited in PubChem BioAssay by several laboratories.
NR3A LBD binder: modulators (binders) of human NR3A ligand-binding domain. Tm shift relative to glycine control, % at 25 µM. AID 1259313. 2.5% of 340,000 active. NR3A LBD differential scanning fluorimetry, Tm shift; 0% = protein alone, 100% = glycine-bound protein;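 active means melting temperature shift of at least 10% of the positive control shift, at one fixed dose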
ATG4B inhibitor: inhibitors of human ATG4B cysteine protease | ATG4B cleavage of LC3-PLA2, NBD-HPC fluorescence, 1 h | inhibition, % at 8.33 µM | 0.51% of 340,000 active; in the data active means inhibition above about 40%
Target sequence (Q9Y4P1 whole entry, looked up): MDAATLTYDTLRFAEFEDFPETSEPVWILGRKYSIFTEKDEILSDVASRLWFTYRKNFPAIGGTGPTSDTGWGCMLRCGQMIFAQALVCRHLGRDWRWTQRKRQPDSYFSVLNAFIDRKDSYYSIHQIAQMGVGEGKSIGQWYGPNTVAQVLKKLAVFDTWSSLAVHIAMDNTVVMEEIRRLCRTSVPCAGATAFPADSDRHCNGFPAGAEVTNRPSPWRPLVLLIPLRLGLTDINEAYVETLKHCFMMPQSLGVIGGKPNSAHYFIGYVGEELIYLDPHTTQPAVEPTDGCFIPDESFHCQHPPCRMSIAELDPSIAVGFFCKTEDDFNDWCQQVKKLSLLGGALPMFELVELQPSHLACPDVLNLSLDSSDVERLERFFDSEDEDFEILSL
SENP1 FRET inh: SENP1 (human) catalytic domain inhibition; Q9P0U3; inhibition, % at 10 µM; AID 624204; recombinant SENP1 catalytic domain, CyPet-SUMO1-YPet FRET cleavage; 0.21% of 360,000 active;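 active means inhibition at least 30% at 10 µM, raw YFP signal under a set limit, fluorescence ratio 0.5 to 1.5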
Target sequence (Q9P0U3 419-644 limits assumed): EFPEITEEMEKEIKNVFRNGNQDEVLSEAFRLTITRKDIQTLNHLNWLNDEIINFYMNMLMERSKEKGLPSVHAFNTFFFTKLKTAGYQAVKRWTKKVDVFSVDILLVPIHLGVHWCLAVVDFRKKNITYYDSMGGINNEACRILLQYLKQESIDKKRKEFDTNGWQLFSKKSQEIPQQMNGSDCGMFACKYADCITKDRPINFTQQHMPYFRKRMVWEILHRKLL
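Test system: hSENP1 catalytic domain, recombinant; Amount: 20 pM final SENP1 enzyme; Medium: Tris pH 8 buffer plus EDTA, NaCl, BME, BSA, NP40, catalase; Schedule: 50 min enzyme reaction, room temperature, light-protected; Technique: FRET fluorescence in CFP and YFP emission channels; Controls: no-enzyme wells low, DMSO-plus-enzyme wells high control.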
UCH37 inh: human UCH37 deubiquitinating enzyme inhibition. 0.33% of 330,000 active. AID 588478. inhibition, % (concentration not given with the values). Q9Y5K5. purified proteasome/UCH37, Ub-AMC cleavage fluorescence;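 active means mean inhibition over replicate wells above about 20%, limit read from the data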
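Material: human UCH37 enzyme supplied as purified proteasome complex. Measure: % inhibition of Ub-AMC cleavage fluorescence. Medium: pH 7.4 Tris-HCl (50 mM) with ovalbumin, ATP-MgCl2, DTT. Times: 30 min preincubation with enzyme, 25 min cleavage at room temperature. Detection: AMC fluorescence intensity at 355/460 nm.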
NadD block: blocks S. aureus nicotinate mononucleotide adenylyltransferase. AID 602399. inhibition, % at 20 µM. 0.78% of 360,000 active. purified NadD enzyme, colorimetric absorbance read-out; in the data active means inhibition above about 26%
A number is an active result; 0 = inactive; - = not tested or not shown. Rows were chosen to be rich in hits. Some 3.6% of all compounds tested hit in one or more screens of this group.

SMILES	NR3A LBD binder	ATG4B inhibitor	SENP1 FRET inh	UCH37 inh	NadD block
CC1=CC(C)(C)N(C(=O)CN2C(=O)c3ccccc3C2=O)c2ccccc21	12	0	0	0	0
O=[N+]([O-])c1cc(C=NO)ccc1SCc1ccccc1Cl	-	-	-	0	-
C=CCNC(=O)c1onc(CSc2cccc(C)c2)c1C(=O)O	12.9	0	0	-	0
CC(C)(C)c1ccc(C(=O)CCC(=O)NCc2ccccc2)cc1	0	0	0	0	0
COc1cc2oc(=O)c(Br)c(C)c2c(OC)c1OC	0	0	0	0	0
Cc1ccc(-c2cc(-c3ccc(F)cc3)nc(N)c2C#N)o1	0	0	0	0	0
COc1ccc(CCn2c(O)cc3nn(-c4nc5ccccc5s4)c(=O)c-3c2C)cc1	0	0	0	0	73
C/C(=N/OCO/N=C(\C)c1ccccc1)c1ccccc1	11	0	0	-	0
O=C(COc1ccccc1[N+](=O)[O-])NN=Cc1ccc[nH]1	-	-	-	0	-
O=C(N/N=C/c1ccc(O)cc1)Nc1cccc2nsnc12	16.7	0	0	-	0
Cc1ccc(-c2ccc(C(=O)NCc3ccc(Cl)cc3)o2)c2ccccc12	0	0	0	0	27
CCC(=NNC(=O)c1nnn(-c2nonc2N)c1-c1cccc(OC)c1)c1ccc(C)cc1	-	-	-	0	-
Cc1ccc(-c2ccc(C(=O)Nc3cccc(F)c3)o2)c2ccccc12	17	0	0	0	0
Fc1ccccc1COc1cccc(C=Nn2cnnc2)c1	-	-	-	0	-
COc1ccc(Nc2nc3ccc(OC)cc3s2)cc1	28.4	0	0	0	0
CCc1ccc(NS(=O)(=O)c2ccc3[nH]cc(C(=O)N4CCc5ccccc54)c(=O)c3c2)cc1	11.8	0	0	0	0
CCCC[n+]1c2ccccc2cc2ccccc21	22	0	0	-	0
CCOc1cc(C=NNc2nc(C)cc(=O)[nH]2)ccc1O	-	-	-	0	-
CCOC(=O)/C(=C\C=C1/Sc2ccccc2N1CC)C(C)=O	0	0	0	0	0
CCOC(=O)c1c(CC(C)C)csc1NC(=O)COC(=O)c1ccc(O)cc1	25.2	0	0	0	0
Cc1cc(C(=O)Nc2ccncc2)ccc1[N+](=O)[O-]	0	0	0	0	0
Cc1ccccc1NCC(=O)N/N=C/c1c(C)c(C(=O)c2ccc(Cl)cc2)n2ccccc12	12.1	0	0	-	0
O=C1C=C(c2cc(C(F)(F)F)cc(C(F)(F)F)c2)C[C@@H](c2ccc(Cl)cc2)C1	13	0	0	0	0
CCC(=O)Nc1ccc(/C(C)=N/NC(=O)c2c(-c3ccccc3Cl)noc2C)cc1	11.5	0	0	-	0
COc1ccc(NC(=O)C2CCN(S(=O)(=O)c3c(C)noc3C)CC2)cc1Cl	15.7	0	0	0	0
SMILES	NR3A LBD binder	ATG4B inhibitor	SENP1 FRET inh	UCH37 inh	NadD block
O=C(CNC(=O)c1ccc(Br)cc1)NN=Cc1ccc[nH]1	-	-	-	0	-
Cc1cccc(-n2c(O)c(C=Nc3ccccc3-c3n[nH]c(=S)[nH]c3=O)c3ccccc3c2=O)n1	0	0	0	0	0
CN(C)C(=S)NC(=S)Nc1ccc2ccccc2c1	21	0	0	-	0
O=C(NN=Cc1cccnc1)c1ccc(F)cc1	-	-	-	0	-
CC(C)C[C@H]1CNC(=S)N1C[C@H]1CCCN1C[C@H](CC(C)C)N1C[C@H](Cc2ccccc2)N(CCc2ccccc2)C1=S	-	-	0	-	0
CC(=NNC(=O)C1CC1c1ccccc1)c1cccc([N+](=O)[O-])c1 (stereo not given)	-	-	-	0	-
Cc1c(O)ccc(C(=O)COc2ccccc2F)c1O	35.3	0	0	0	0
Cc1ccc(S(=O)(=O)C=CS(=O)(=O)c2ccc(C)cc2)cc1	-	-	0	-	0
COc1ccc(NC(=S)NNC(=O)COc2ccc(Cl)cc2Cl)cc1	0	0	0	0	0
COC(=O)c1nccnc1N	14	0	0	-	0
CCNC(=S)N1CCN(c2nc(-c3cccc(OC)c3)cs2)CC1	19	0	0	0	0
CCOC(=O)C1CCN(C(=O)Cn2nc(C)n3c(cc4cc(C)ccc43)c2=O)CC1	0	0	0	0	0
CN(CC(=O)Nc1c(Cl)cccc1Cl)C(=O)CNC(=O)c1sc2ccccc2c1Cl	19	0	0	0	0
COC(=O)c1ccc(Cn2nc(C)cc2C)cc1	0	0	0	0	0
O=C1c2ccccc2C(=O)c2c1ccc(C(=O)N1CCCCC1)c2NCCO	12.3	0	0	0	0
CCOC(=O)NC(NC(=S)Nc1ccc(OCC)cc1)C(Cl)(Cl)Cl (stereo not given)	0	0	0	0	0
COc1ccc2c(CCNC(=O)c3ccc([N+](=O)[O-])cc3)c[nH]c2c1	0	0	0	27	0
COc1ccc(CCNC(=O)C(=O)NN=Cc2cccs2)cc1OC	-	-	-	0	-
Cc1ccc(N2CC(C(=O)N3CCC(C(=O)Nc4ccc(Br)cc4)CC3)CC2=O)cc1 (stereo not given)	0	0	0	0	0
O=C(NC(=S)Nc1nc(-c2cccc([N+](=O)[O-])c2)cs1)c1ccccc1Cl	0	0	0	0	0
Nc1nnnn1/N=C/c1cc(Cl)cc(Cl)c1OCc1ccc(Cl)cc1Cl	0	0	53	-	0
O=C(NN=Cc1cccc(Cl)c1)c1c(O)c2c([nH]c1=O)CCCC2	-	-	-	0	-
COC(=O)c1ccc(C2c3c(n[nH]c3C)C(=O)N2c2ccc(C)cc2)cc1 (stereo not given)	34.8	0	0	0	0
CC(=NNC(=O)C(O)c1ccccc1)c1ccc(Cl)cc1 (stereo not given)	-	-	-	0	-
COc1ccc(NC(=O)Nc2c[nH]c(=O)[nH]c2=O)cc1	0	0	0	0	0
SMILES	NR3A LBD binder	ATG4B inhibitor	SENP1 FRET inh	UCH37 inh	NadD block
CC(C)Cc1cc(C(=O)N2N=C(C(F)F)CC2(O)C(F)F)c2ccccc2n1 (stereo not given)	0	0	0	0	0
CCN1C(=O)/C(=C/C=C2/SCCN2C)SC1=S	0	0	0	0	0
COC(=O)c1nc(C(=O)OC)c(C(=O)OC)nc1C(=O)OC	0	0	0	0	0
COc1cc2oc3cc(C)oc(=O)c3c2cc1OC	16	0	0	0	0
CC(=NNC(=S)NC1CCCCC1)c1ccc(O)cc1	-	-	-	0	-
Cc1ccc(C(=O)c2c(C)oc3c2C(=O)C(=O)c2ccccc2-3)cc1	0	0	0	42	0
NS(=O)(=O)c1cc2c(cc1Cl)NC(c1ccccc1OCC(=O)O)NS2(=O)=O (stereo not given)	0	0	0	0	0
COc1ccc(NC(=O)c2nnn(CC(=O)Nc3ccc4c(c3)OCO4)c2N)cc1OC	0	0	0	0	0
Cc1ccc(NC(=O)c2nc[nH]c2C(=O)NCCCCCCNC(=O)c2[nH]cnc2C(=O)Nc2ccc(C)cc2)cc1	19.7	0	0	0	0
Cc1[nH]n(C(N)=S)c(=O)c1N=Nc1cc(C(F)(F)F)ccc1Cl	12	0	0	0	0
CCC(C)(C)n1nnnc1C(C(C)C)N(CCN1CCOCC1)Cc1cc2cccc(C)c2[nH]c1=O (stereo not given)	0	0	0	0	0
CC(C)(C)c1ccc(C(=O)Nc2nnc(Cc3c[nH]c4ccccc34)s2)cc1	26	0	0	0	0
C=CCN=C1S/C(=C\N(C)C)C(=O)N1S(=O)(=O)c1ccc(C)cc1	12	0	0	0	0
